High-throughput results as filed in PubChem.
Sampled rows, rich in hits. Any-hit rate of the full collection: about 4.5%.
OX1R antag-1 = antagonists of human orexin 1 receptor (OX1R) | OX1R-expressing cells, FRET antagonist read-out | actives 1.8% (n = 330,000) | O43613 | inhibition, % at 6.6 µM; in the data active = inhibition mostly above about 38%, no sharp cut-off; inactive = mostly below about 40%;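 note: 0% = agonist challenge alone and 100% = reference antagonist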
GPR7 antag = human neuropeptides B/W receptor 1 antagonism. P48145. GPR7-expressing cells, fluorescence antagonist assay. inhibition, % at 4.4 µM. actives 1.1% (n = 290,000); in the data active = inhibition above about 16%, passing the limit was not always enough;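 note: cells stimulated with the agonist NPW; 0% = agonist with vehicle and 100% = vehicle without agonist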
Target sequence (P48145 whole entry, looked up): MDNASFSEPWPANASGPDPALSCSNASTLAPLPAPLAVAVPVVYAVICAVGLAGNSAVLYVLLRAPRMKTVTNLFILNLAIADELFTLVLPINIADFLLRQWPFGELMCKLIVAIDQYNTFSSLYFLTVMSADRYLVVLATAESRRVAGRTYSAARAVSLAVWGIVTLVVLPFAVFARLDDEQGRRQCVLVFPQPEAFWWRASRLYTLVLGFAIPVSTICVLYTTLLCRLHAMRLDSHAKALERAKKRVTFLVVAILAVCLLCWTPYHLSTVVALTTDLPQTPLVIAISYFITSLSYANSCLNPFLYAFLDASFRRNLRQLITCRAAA
CHO parental Ca = signal in parental CHO cells, OX1R antagonist counter-screen | inhibition, % at 5.6 µM | AID 463079 | parental CHO-K1, ATP-induced calcium, Fluo-8 fluorescence | actives 0.63% (n = 330,000);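 active = inhibition above that plate's mean sample inhibition plus 3 SD, cut at about 26% in these data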;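 note: 0% = ATP-challenged DMSO wells and 100% = DMSO wells without ATP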
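material = parental CHO cells | also added = ATP as calcium-mobilizing challenge | dosing = single point at 5.6 µM | detection = intracellular calcium via Fluo-8 no-wash fluorescent dye | read-out = % inhibition | benchmarks = low control ATP plus DMSO, high control DMSO only | repeats = one well per compound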
OX1R antag-2 = blocks the human orexin 1 receptor. actives 0.43% (n = 330,000). AID 434989. CHO/OX1R cells, Fluo-8 calcium fluorescence, orexin A. O43613. inhibition, % at 5 µM;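 active = inhibition above its plate's threshold, mean inhibition of all tested compounds on the plate plus 3 SD, cut at about 37% in these data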;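 note: 0% = orexin A challenge wells and 100% = SB-334867-A antagonist wells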
TAAR1 antagonist = human TAAR1 antagonism; CHO RD-HGA16 TAAR1, Fluo-8 calcium fluorescence, antagonist; inhibition, % at 3 µM; actives 1.5% (n = 360,000);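 active = inhibition above a per-plate cutoff, the mean inhibition of test compounds on that plate plus 3 SD, cut at about 49% in these data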;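 note: 0% = DMSO plus EC80 beta-PEA response and 100% = DMSO alone without agonist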
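Test system – hTAAR1-expressing CHO RD-HGA16 cells, Gα16-coupled · Also added – β-PEA at EC80 concentration, post-compound challenge · Compound – 3 µM, single point · Incubation – dye loading 75 min at 37 °C, then 30 min room temperature · Measured by – Fluo-8 intracellular calcium dye fluorescence, real-time kinetic reads · Benchmarks – vehicle and agonist controls · Replicates – singlicate, one well per test compound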
TAAR1 agonist = agonists of human TAAR1 | Q96RJ0 | CHO RD-HGA16 TAAR1, Fluo-8 calcium fluorescence; vehicle wells 0%, saturating PEA agonist 100% | activation, % at 3 µM | actives 0.99% (n = 360,000) | AID 624467;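 active = activation above the mean activation of all test compounds in the run plus 3 SD, cut at about 38% in these data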
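Signal – calcium-sensitive Fluo-8 signal, excitation 470-495, emission 515-575 nm · System – RD-HGA16 (CHO) cells co-expressing Gα16 and hTAAR1 · Incubation – 17-24 h seeding, 75 min 37 °C dye, 30 min RT · Compound dosing – 3 µM single concentration · Repeats – no replicates (n 1)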
The depositor's hits bear a star; x = no result shown.

SMILES	OX1R antag-1	GPR7 antag	CHO parental Ca	OX1R antag-2	TAAR1 antagonist	TAAR1 agonist
CC(Oc1ccc(F)cc1)C(=O)Nc1ccc(S(=O)(=O)NC2=NCCCCC2)cc1 (stereo not drawn)	1	x	1	7	20	44*
Clc1cccc2c1Sc1ccccc1CC2N1CCNCC1 (stereo not drawn)	9	58*	11	10	23	21
CCCCc1c(-c2ccccc2OC)ncn1Cc1ccc(OC)cc1	x	x	x	x	20	1
O=C(NCC(c1ccco1)N1CCc2ccccc2C1)c1cccc(Br)c1 (stereo not drawn)	33	x	-26	-31	-1	38*
COc1ccc(C(=O)c2c(C(F)(F)F)oc3c2C(=O)c2ccccc2C3=O)cc1	49	-2	-29	-26	x	x
COc1ccc(NC(=O)c2c(C(F)(F)F)nn(C)c2SCc2ccccc2Cl)cc1	6	-19	46*	-20	24	8
CN1C(=O)c2ccc(NC(=O)CSc3ccccc3)cc2C1=O	16	3	1	3	-30	1
Cc1sc2ncnc(NCc3ccccc3)c2c1C	27	-8	35*	0	19	-2
CNc1nc(NCc2ccccc2)c2sccc2n1	x	x	x	x	31	46*
Cc1ccc(C(=O)NCC(=O)NC23CC4CC(CC(C4)C2)C3)cc1	-2	3	-12	-15	-20	5
Cc1ccc(CN2CCN(/N=C/C(Br)=C\c3ccccc3)CC2)cc1	38	-3	-10	-17	-8	7
CC(C)N1CCN(C(=O)c2ccc(NC(=O)c3ccc(Br)o3)cc2)CC1	11	x	1	4	3	3
Cc1cc(C)n(Cc2ccc(NC(=O)c3ccc(COc4ccccc4Br)cc3)cc2)n1	24	2	14	-2	49*	5
C=CCOc1ccc(/C=C2\SC(=S)N(NS(=O)(=O)c3ccccc3)C2=O)cc1	27	-18	-1	3	33	-2
COc1ccc(/C=C2\Sc3ccc(C(=O)N4CCCC4)cc3N(C)C2=O)cc1OC	13	-1	-22	-17	x	x
CCN(CC)S(=O)(=O)c1cc(NC(=O)c2cc(-c3ccccn3)nc3ccccc23)ccc1C	15	-8	-17	-22	55*	16
O=C1C(CCc2ccccc2)ON=C(c2cnccn2)N1Cc1ccc(F)cc1 (stereo not drawn)	x	x	x	x	30	0
CC(C)CN(C(=O)COC(=O)c1ccccc1NCc1ccco1)c1c(N)n(Cc2ccccc2)c(=O)[nH]c1=O	75*	x	-19	13	-1	1
CCCCN(C)C(=O)CCCc1c[nH]c2ccccc12	9	19*	0	-10	-19	1
C/C(=N/OC(=O)c1ccc(C)cc1)c1ccc(N2C(=O)C3CCCCC3C2=O)cc1 (stereo not drawn)	20	-10	-9	-29	66*	17
Cc1[nH]c2ccccc2c1C(=O)CSc1ccc(Cl)cc1	12	-18	18	9	39	10
Cc1ccc(S(=O)(=O)Nc2ccc(C(=O)Nc3ccncc3)cc2)cc1	24	5	-5	-2	-18	1
COC(=O)[C@@]1(C(C)C)N=C(c2cc(OC)c(OC)c(OC)c2)[C@]2(O1)C(=O)N(Cc1ccc(OC)cc1)c1ccc(Br)cc12	x	x	x	x	-9	2
CCCc1nnc(NC(=O)CN2C(=O)c3ccccc3C2=O)s1	-2	-6	-18	-14	-12	8
COc1ccc(CC(=O)Nc2ccc(F)c(F)c2F)cc1S(=O)(=O)N1CCOCC1	7	x	-15	1	-9	9
SMILES	OX1R antag-1	GPR7 antag	CHO parental Ca	OX1R antag-2	TAAR1 antagonist	TAAR1 agonist
COc1ccccc1NC(=O)Cn1c(C)cc(=O)c2cccc(OC)c21	18	-14	-5	-3	35	14
CC(=O)Nc1ccc(Nc2nc(-c3cc4ccccc4oc3=O)cs2)cc1	x	-10	x	x	55*	11
Cc1cc(C)cc(NC(=S)NCCSc2ccc(Cl)cc2)c1	25	-9	-5	-18	57*	15
CC(C)CN1C(=O)C(=O)N(CC(=O)c2ccc3c(c2)CCCC3)C1=O	5	x	-16	-16	-5	6
COC(=O)C1=C(C)N(C)C(=NCc2ccccc2)NC1c1ccccc1C(F)(F)F (stereo not drawn)	x	x	x	x	-15	3
O=C(CCN1C(=O)/C(=C/c2ccccc2Cl)SC1=S)Nc1cccnc1	43	-13	6	2	50*	10
O=C(O)c1cc2nccc(-c3ccc(F)cc3)n2n1	43*	-4	2	-17	2	5
CCOC(=O)[C@]12CCCC=C1N(Cc1ccco1)C(=O)[C@H](CC(=O)NCc1cccc3ccccc13)C2	x	x	x	x	50*	3
Cc1nn(C)c(C(=O)Nc2ccc3c(c2)OCO3)c1[N+](=O)[O-]	x	-2	x	x	-4	0
CCc1nnc(NS(=O)(=O)c2ccc(NC(=S)NC(=O)/C=C/c3ccc(C(C)C)cc3)cc2)s1	20	-16	44*	36	x	x
CN(C)C(/C=C/Nc1ccc(C#N)cc1)=C(C#N)C#N	14	3	-3	-1	2	2
Cc1cccc(NC(=S)N(C)C)c1C	-2	-7	-11	-17	-38	1
Cc1ccc(S(=O)(=O)N2CCOCC2)c2nsnc12	41*	1	-11	-1	11	11
CN(Cc1cccnc1)C(=O)c1cc(COc2ccc3c(c2)CCCC3)on1	28	2	40*	25	16	4
Oc1ccc2ccccc2c1/C=N/Nc1ccccc1	-1	-4	1	0	1	0
CCc1ccc[n+](-c2[nH]c(=O)sc2/C=N/N=C(\[O-])c2ccncc2)c1	40*	-5	-7	-14	0	0
Cc1cccc(Oc2ccc3c(c2)cc(C(=O)O)n3C)c1	53	-4	4	4	-6	0
CCN(CC)C(=O)c1ccc2nc3ccccc3nc2c1	65*	-6	-6	-15	-4	5
